Test [1] concerns the target T1, Transcriptional enhancer factor TEF-3 (Homo sapiens, UniProt Q15561). Nature of the test: Reversible inhibition of CPM binding to nonacylated N-terminal His6-tagged human TEAD4 (217 to 434 residues) expressed in Escherichia coli BL21-CodonPlus (DE3)-RIPL cells measured after 1 to 24 hrs by fluorescence assay.
Test [2] deals with T1, Transcriptional enhancer factor TEF-3. Nature of the test: Binding affinity to nonacylated N-terminal His6-tagged human TEAD4 (217 to 434 residues) expressed in Escherichia coli BL21-CodonPlus (DE3)-RIPL cells at 8 equiv after 1 hr by ESI-MS spectrophotometric analysis. A digest of the protocol:
(§1)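 Whole-protein ESI–MS: 1 μM hTEAD4 incubated 1 h at room temperature with 8 equiv compound in 25 mM HEPES, 150 mM NaCl, pH 6.5; centrifuged, injected via online desalting column to UPLC-MS; masses deconvoluted to detect adducts.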

Test [3] shares this target. Nature of the test: Binding affinity to nonacylated N-terminal His6-tagged human TEAD4 (217 to 434 residues) expressed in Escherichia coli BL21-CodonPlus (DE3)-RIPL cells assessed as melting temperature at 80 uM after 10 mins by SYPRO orange dye-based differential scanning fluorimetry method (reference value: 41 degreeC). On the technique in general: DSF heats the sample and reads unfolding from a dye or from intrinsic fluorescence.

In test [4] the target is Transcriptional enhancer factor TEF-3 (Mus musculus) (UniProt Q62296). Briefly: Binding affinity to nonacylated mouse TEAD4 assessed as line broadening at Phe386 residue at 0.5 mM by 1H-15N HSQC spectra analysis. A digest of the protocol:
(§2)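 1H–15N HSQC of 13C/15N-labeled mTEAD4, deacylated with hydroxylamine; spectra with DMSO or compound (0.5 mM) recorded at 37 °C on a 600 MHz cryoprobe instrument in 20 mM HEPES pH 7.3, 150 mM NaCl, 1 mM DTT; spectra overlaid.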

In test [5] the target is T1, Transcriptional enhancer factor TEF-3. Nature of the test: Inhibition of CPM binding to nonacylated N-terminal His6-tagged human TEAD4 (217 to 434 residues) expressed in Escherichia coli BL21-CodonPlus (DE3)-RIPL cells assessed as ratio of Kinact to Ki measured after 1 to 24 hrs by fluorescence assay. To be noted: time hrs 1-24.
Test [6] deals with Transcriptional enhancer factor TEF-3 (Mus musculus) (UniProt Q62296). Briefly: Binding affinity to nonacylated mouse TEAD4 assessed as line broadening at Phe408 residue at 0.5 mM by 1H-15N HSQC spectra analysis. A digest of the protocol:
as §2

Test [7] has as its target T1, Transcriptional enhancer factor TEF-3. Briefly: Binding affinity to N-terminal His6-tagged human TEAD4 (217 to 434 residues) expressed in Escherichia coli BL21-CodonPlus (DE3)-RIPL cells assessed as inhibition of protein-FAM-YAP (50 to 100 residues) interaction preincubated for 10 mins followed by FAM YAP addition and measured after 1 hr by fluorescence assay. The conditions noted are these: time 70.0 min. A digest of the protocol: (§3)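 FP competition in PBS pH 7.5: serially diluted compound preincubated 10 min at room temperature with TEAD4 protein, then FAM-YAP50–100 added; shaken 1 h at room temperature, FP read at Ex/Em 485/535 nm. Final FAM/protein: nonacylated hTEAD4 2 nM/5 nM; acylated hTEAD4 3 nM/15 nM. Compound stocks 10 mM in DMSO. IC50 from curve fitting.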

Test [8] shares this target. Briefly: Inhibition of FITC-labeled palmitate tracer binding to N-terminal His6-tagged human TEAD4 (217 to 434 residues) expressed in Escherichia coli BL21-CodonPlus (DE3)-RIPL cells assessed as ratio of Kinact to Ki measured after 1 to 24 hrs by fluorescence assay. To be noted: time hrs 1-24.
Test [9] has the same target. Nature of the test: Inhibition of CPM binding to N-terminal His6-tagged human TEAD4 (217 to 434 residues) expressed in Escherichia coli BL21-CodonPlus (DE3)-RIPL cells at 12.5 uM preincubated for 10 mins followed by CPM addition and measured after 1 hr by fluorescence assay relative to control. To be noted: time 70.0 min.
For test [10] the target is unchanged. Nature of the test: Binding affinity to nonacylated N-terminal His6-tagged human TEAD4 (217 to 434 residues) expressed in Escherichia coli BL21-CodonPlus (DE3)-RIPL cells assessed as inhibition of protein-FAM-YAP (50 to 100 residues) interaction preincubated for 10 mins followed by FAM YAP addition and measured after 1 hr by fluorescence assay. A digest of the protocol: as §3

Test [11] has the same target. Briefly: Inhibition of CPM binding to N-terminal His6-tagged human TEAD4 (217 to 434 residues) expressed in Escherichia coli BL21-CodonPlus (DE3)-RIPL cells preincubated for 10 mins followed by CPM addition and measured after 1 hr by fluorescence assay. The conditions noted are these: read-out: IC50(app).
In test [12] the target is Transcriptional enhancer factor TEF-1 (Homo sapiens, UniProt P28347). Nature of the test: Inhibition of CPM binding to nonacylated N-terminal His6/GST-tagged human TEAD1 (209 to 426 residues) expressed in Escherichia coli BL21-CodonPlus (DE3)-RIPL cells preincubated for 10 mins followed by CPM addition and measured after 1 hr by fluorescence assay.
Transcriptional enhancer factor TEF-1, sequence (P28347 whole entry, the tested form may be a part): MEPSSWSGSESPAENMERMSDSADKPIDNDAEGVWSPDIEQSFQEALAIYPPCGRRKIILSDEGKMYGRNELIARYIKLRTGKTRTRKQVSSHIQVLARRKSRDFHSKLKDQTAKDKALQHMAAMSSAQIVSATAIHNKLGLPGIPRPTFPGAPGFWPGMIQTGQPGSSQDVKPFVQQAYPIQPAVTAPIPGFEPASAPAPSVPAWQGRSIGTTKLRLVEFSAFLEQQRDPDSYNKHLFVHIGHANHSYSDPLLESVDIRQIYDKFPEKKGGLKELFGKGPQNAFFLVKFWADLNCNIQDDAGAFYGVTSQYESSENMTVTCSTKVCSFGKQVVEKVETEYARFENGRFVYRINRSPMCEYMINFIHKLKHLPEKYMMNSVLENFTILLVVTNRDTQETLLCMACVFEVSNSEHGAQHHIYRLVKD
Test [13] has as its target T1, Transcriptional enhancer factor TEF-3. Nature of the test: Binding affinity to TEAD4 in human HCT-116 cells assessed as change in melting temperature at 50 uM after 10 mins by […]. The test is classed as cell-based. A digest of the protocol:
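CETSA in HCT116 lysates (PBS, 0.04% NP-40, freeze–thaw lysis, 100,000g clearing; 1 mg/mL protein): compound at 50 μM or DMSO for 10 min at room temperature, aliquots heated across a temperature range, recentrifuged 100,000g at 4 °C for 25 min. Soluble TEAD4 detected by immunoblot with anti-TEAD4 antibody; melting temperature from turning point of fitted curves.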

Test [14] has the same target. Nature of the test: Inhibition of FITC-labeled palmitate tracer binding to N-terminal His6-tagged human TEAD4 (217 to 434 residues) expressed in Escherichia coli BL21-CodonPlus (DE3)-RIPL cells preincubated for 10 mins followed by FITC-labeled palmitate tracer addition and measured after 1 hr by fluorescence assay. A digest of the protocol: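 FP competition in 25 mM HEPES, 150 mM NaCl, pH 6.5: serially diluted compound preincubated 10 min at room temperature with nonacylated hTEAD4, then FITC-palmitate tracer added (final 50 nM protein, 10 nM tracer); shaken 1 h at room temperature, FP at Ex/Em 485/535 nm. Tracer Kd from saturation binding.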

Test [15] is filed under the species Mus musculus. Briefly: Binding affinity to N-terminal His6-tagged mouse TEAD4 Cys360Ser mutant assessed as inhibition of protein-FAM-YAP (50 to 100 residues) interaction preincubated for 10 mins followed by FAM YAP addition and measured after 1 hr by fluorescence assay. The conditions noted are these: time 70.0 min. A digest of the protocol:
(§4)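 FP competition in PBS pH 7.5 with mTEAD4 Cys360Ser or Cys360Ala mutant: serially diluted compound preincubated 10 min at room temperature with protein, then FAM-YAP50–100 added (final 10 nM FAM / 50 nM protein for each mutant); shaken 1 h at room temperature, FP read at Ex/Em 485/535 nm.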

For test [16], the target named is T1, Transcriptional enhancer factor TEF-3. Briefly: Inhibition of TEAD4 in HEK293 cells assessed as reduction in ANKRD1 mRNA expression at 1 uM measured after 6 hrs by SYBR green dye based RT-PCR analysis relative to control. The format is cell-based. A digest of the protocol: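 HEK293 cells treated with DMSO or compound for 6 h; ANKRD1 mRNA measured by RT-qPCR relative to the DMSO control.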

The species entered for test [17] is Mus musculus. Briefly: Binding affinity to N-terminal His6/MBP-tagged mouse TEAD4 (209 to 427 residues) Cys360Ala mutant expressed in Escherichia coli BL21-CodonPlus (DE3)-RIPL cells assessed as inhibition of protein-FAM-YAP (50 to 100 residues) interaction preincubated for 10 mins followed by FAM YAP addition and measured after 1 hr by fluorescence assay. The conditions noted are these: time 70.0 min. A digest of the protocol: as §4

For test [18], the target named is T1, Transcriptional enhancer factor TEF-3. Briefly: Binding affinity to acylated N-terminal His6-tagged human TEAD4 (217 to 434 residues) expressed in Escherichia coli BL21-CodonPlus (DE3)-RIPL cells assessed as covalent adduct formation at 8 equiv after 1 hr by ESI-MS spectrophotometric analysis. A digest of the protocol: as §1

The source made the active and inactive calls. The calls are words filed in the database; no cut-off is given here.

T1 sequence (Q15561 whole entry, the tested form may be a part): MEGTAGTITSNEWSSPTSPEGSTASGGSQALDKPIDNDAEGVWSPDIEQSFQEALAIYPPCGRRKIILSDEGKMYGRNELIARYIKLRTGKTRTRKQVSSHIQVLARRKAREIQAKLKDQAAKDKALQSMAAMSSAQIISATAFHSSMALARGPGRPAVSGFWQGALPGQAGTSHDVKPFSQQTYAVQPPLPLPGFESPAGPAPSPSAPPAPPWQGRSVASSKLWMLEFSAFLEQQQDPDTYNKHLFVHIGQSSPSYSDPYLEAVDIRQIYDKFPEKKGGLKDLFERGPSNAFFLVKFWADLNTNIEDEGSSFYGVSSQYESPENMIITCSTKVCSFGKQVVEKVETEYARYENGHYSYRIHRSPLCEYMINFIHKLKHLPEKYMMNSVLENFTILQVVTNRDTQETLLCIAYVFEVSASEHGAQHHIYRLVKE
Transcriptional enhancer factor TEF-3 (Mus musculus), sequence (Q62296 whole entry): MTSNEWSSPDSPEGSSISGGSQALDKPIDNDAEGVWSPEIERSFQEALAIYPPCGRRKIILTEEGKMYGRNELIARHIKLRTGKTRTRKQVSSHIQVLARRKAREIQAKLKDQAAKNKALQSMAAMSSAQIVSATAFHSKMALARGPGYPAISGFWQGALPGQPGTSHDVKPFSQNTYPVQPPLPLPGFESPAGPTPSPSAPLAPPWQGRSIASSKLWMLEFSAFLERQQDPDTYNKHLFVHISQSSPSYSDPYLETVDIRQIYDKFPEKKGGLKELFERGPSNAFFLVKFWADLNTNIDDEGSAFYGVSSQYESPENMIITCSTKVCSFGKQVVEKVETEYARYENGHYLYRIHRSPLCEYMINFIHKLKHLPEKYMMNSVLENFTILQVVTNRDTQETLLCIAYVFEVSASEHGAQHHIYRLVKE

As usually defined, the Ki is a measure of affinity in units of concentration, obtained from inhibition or displacement. The term inhibition denotes the share of the control response that was lost under treatment. A word on the IC50: it is the concentration needed to halve the response being measured. The ΔTm is the shift of the melting midpoint relative to a reference. Turning to `O=c1cc(CO)oc(C(Nc2ccccc2)c2ccccc2)c1O` (stereo not drawn), in test [1], the Ki was 2600 nM. In addition, the result in [2], in test [4] and in [6] was Active. The Tm in test [3] came to 36 °C. For the same compound, the Ratio was determined as 8.3 in test [5] and 4 in test [8]. Moreover, the inhibition result (in test [7]; in the test filed under Mus musculus [15]; in the test listed under Mus musculus [17]) was “inactive” in each case. Also, the inhibition in [9] was over 50%; in test [16], 90%. Also, the half-inhibitory concentration (IC50) in test [10] came out at 70 nM; in test [11] it was 2300 nM; in test [12], 2600 nM; in test [14], 200 nM. Besides, the ΔTm in test [13] was 3.3 °C. Further, in test [18], the outcome was inactive.

Values taken from ChEMBL document CHEMBL4665803, “Discovery of Covalent Inhibitors Targeting the Transcriptional Enhanced Associate Domain Central Pocket” (J Med Chem, 2020).
